In ChEMBL document CHEMBL4190320, “Clathrodin, hymenidin and oroidin, and their synthetic analogues as inhibitors of the voltage-gated potassium channels” (Eur J Med Chem, 2017):
The source made the active and inactive calls. The calls are words filed in the database; no cut-off is given here.

Tests used:
[1] = biological target: Potassium voltage-gated channel subfamily A member 1 (Homo sapiens, UniProt Q09470); test: Inhibition of human Kv1.1 expressed in CHO cells at -80 mV holding potential by whole cell automated patch clamp method; type: cell-based
Sequence of Potassium voltage-gated channel subfamily A member 1 (Q09470 whole entry): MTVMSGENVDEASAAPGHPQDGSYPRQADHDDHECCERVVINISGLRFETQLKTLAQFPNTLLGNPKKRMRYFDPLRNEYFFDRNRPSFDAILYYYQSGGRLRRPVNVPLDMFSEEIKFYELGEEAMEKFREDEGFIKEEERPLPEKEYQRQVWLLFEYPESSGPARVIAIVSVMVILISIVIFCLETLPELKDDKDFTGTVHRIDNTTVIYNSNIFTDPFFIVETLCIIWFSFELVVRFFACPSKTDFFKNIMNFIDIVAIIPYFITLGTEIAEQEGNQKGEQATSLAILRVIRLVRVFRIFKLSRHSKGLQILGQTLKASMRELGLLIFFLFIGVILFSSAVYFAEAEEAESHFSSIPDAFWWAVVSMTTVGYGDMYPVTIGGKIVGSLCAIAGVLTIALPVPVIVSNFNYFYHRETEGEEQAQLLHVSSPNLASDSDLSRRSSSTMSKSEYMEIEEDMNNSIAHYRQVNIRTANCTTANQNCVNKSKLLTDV
Method in brief: (§1)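 Human channels stably expressed in CHO cells, dissociated with 0.05% trypsin-EDTA, held in serum-free medium and resuspended in extracellular solution just before recording. Whole-cell QPatch recordings used a -80 mV holding potential and 500 ms steps to +30 mV at 0.067 Hz. Series resistance was 80% compensated with P/n leak subtraction. After 0.1% DMSO vehicle, four escalating concentrations were applied cumulatively.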

[2] = biological target: Potassium voltage-gated channel subfamily A member 2 (Homo sapiens, UniProt P16389); test: Inhibition of human Kv1.2 expressed in CHO cells at -80 mV holding potential by whole cell automated patch clamp method; type: cell-based; method in brief: as §1
Sequence of Potassium voltage-gated channel subfamily A member 2 (P16389 whole entry): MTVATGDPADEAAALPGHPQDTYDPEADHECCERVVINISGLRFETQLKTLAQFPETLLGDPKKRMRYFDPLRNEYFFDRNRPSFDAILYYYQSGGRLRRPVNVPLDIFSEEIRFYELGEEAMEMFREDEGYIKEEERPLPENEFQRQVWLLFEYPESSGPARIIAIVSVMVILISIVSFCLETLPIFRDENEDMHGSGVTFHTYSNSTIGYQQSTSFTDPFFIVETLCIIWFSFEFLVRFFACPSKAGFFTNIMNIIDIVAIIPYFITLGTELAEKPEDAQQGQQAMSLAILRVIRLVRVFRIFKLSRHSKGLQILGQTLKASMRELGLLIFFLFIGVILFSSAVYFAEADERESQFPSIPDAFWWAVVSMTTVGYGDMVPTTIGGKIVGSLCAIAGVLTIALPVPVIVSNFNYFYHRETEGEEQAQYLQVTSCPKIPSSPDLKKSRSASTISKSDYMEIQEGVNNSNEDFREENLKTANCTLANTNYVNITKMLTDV

[3] = biological target: Potassium voltage-gated channel subfamily A member 4 (Homo sapiens, UniProt P22459); test: Inhibition of human Kv1.4 expressed in CHO cells at -80 mV holding potential by whole cell automated patch clamp method; type: cell-based; method in brief: as §1
Sequence of Potassium voltage-gated channel subfamily A member 4 (Homo sapiens, UniProt P22459) (P22459 whole entry): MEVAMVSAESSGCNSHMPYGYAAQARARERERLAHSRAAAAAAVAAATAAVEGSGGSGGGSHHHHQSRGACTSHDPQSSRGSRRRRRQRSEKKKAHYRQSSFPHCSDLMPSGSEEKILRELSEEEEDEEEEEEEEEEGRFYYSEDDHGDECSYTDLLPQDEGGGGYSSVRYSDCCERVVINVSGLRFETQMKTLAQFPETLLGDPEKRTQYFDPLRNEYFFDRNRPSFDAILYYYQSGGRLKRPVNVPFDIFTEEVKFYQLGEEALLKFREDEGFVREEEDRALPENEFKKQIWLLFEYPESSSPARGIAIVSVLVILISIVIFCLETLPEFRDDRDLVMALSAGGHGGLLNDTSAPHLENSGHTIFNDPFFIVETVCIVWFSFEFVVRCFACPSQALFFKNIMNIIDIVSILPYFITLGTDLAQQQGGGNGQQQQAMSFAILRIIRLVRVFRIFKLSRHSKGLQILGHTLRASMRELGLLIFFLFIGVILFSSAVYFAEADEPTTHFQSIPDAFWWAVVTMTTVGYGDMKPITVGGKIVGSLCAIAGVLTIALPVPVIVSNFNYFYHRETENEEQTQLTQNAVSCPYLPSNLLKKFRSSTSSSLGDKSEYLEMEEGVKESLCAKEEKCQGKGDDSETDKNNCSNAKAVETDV

[4] = biological target: Potassium voltage-gated channel subfamily A member 5 (Homo sapiens, UniProt P22460); test: Inhibition of human Kv1.5 expressed in CHO cells at -80 mV holding potential by whole cell automated patch clamp method; type: cell-based
Sequence of Potassium voltage-gated channel subfamily A member 5 (P22460 whole entry): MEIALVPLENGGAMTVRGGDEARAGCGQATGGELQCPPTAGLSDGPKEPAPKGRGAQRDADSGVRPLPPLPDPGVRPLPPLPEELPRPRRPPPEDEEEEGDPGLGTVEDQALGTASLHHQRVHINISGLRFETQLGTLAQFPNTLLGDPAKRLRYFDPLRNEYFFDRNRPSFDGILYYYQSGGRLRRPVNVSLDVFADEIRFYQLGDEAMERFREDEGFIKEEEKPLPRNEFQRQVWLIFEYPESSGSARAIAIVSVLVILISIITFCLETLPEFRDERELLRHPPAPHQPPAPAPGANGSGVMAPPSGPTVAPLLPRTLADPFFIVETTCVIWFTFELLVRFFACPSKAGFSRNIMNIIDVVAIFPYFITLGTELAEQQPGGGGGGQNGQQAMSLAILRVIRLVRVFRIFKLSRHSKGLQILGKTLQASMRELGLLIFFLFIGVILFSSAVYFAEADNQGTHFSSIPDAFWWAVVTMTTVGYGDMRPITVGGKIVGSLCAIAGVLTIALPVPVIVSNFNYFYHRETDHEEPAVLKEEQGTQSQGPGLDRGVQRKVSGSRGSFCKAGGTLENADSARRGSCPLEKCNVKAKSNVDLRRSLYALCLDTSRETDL

[5] = biological target: Potassium voltage-gated channel subfamily A member 6 (Homo sapiens, UniProt P17658); test: Inhibition of human Kv1.6 expressed in CHO cells at -80 mV holding potential by whole cell automated patch clamp method; type: cell-based; method in brief: as §1
[6] = biological target: T1, Potassium voltage-gated channel subfamily A member 3 (Homo sapiens, UniProt P22001); test: Inhibition of human Kv1.3 expressed in CHO cells at -80 mV holding potential by whole cell automated patch clamp method; type: cell-based; method in brief: as §1
[7] = biological target: Potassium voltage-gated channel subfamily A member 4 (Rattus norvegicus, UniProt P15385); test: Inhibition of rat Kv1.4 expressed in Xenopus laevis oocytes at -90 mV holding potential by two-electrode voltage clamp assay; type: cell-based
Method in brief: (§2)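 Stage V-VI Xenopus laevis oocytes were injected with 50 nL cRNA (1 ng/nL). Currents were recorded by two-electrode voltage clamp. IC50 values come from at least 3 independent experiments and are given as mean ± standard error.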

[8] = biological target: Potassium voltage-gated channel subfamily A member 6 (Rattus norvegicus, UniProt P17659); test: Inhibition of rat Kv1.6 expressed in Xenopus laevis oocytes at -90 mV holding potential by two-electrode voltage clamp assay; type: cell-based; method in brief: as §2
[9] = biological target: Potassium voltage-gated channel subfamily A member 1 (Rattus norvegicus) (UniProt P10499); test: Inhibition of rat Kv1.1 expressed in Xenopus laevis oocytes at 1 uM at -90 mV holding potential by two-electrode voltage clamp assay relative to control; type: cell-based
Sequence of Potassium voltage-gated channel subfamily A member 1 (Rattus norvegicus) (P10499 whole entry): as the sequence (Q09470 whole entry) above, with V9A, V202I, N213T, M449I, V471A, A476G, T480A, A481T, N482D counted along it

[10] = biological target: Potassium voltage-gated channel subfamily A member 2 (Rattus norvegicus) (UniProt P63142); test: Inhibition of rat Kv1.2 expressed in Xenopus laevis oocytes at 1 uM at -90 mV holding potential by two-electrode voltage clamp assay relative to control; type: cell-based
[11] = biological target: Potassium voltage-gated channel subfamily A member 4 (Rattus norvegicus) (UniProt P15385); test: Inhibition of rat Kv1.4 expressed in Xenopus laevis oocytes at 1 uM at -90 mV holding potential by two-electrode voltage clamp assay relative to control; type: cell-based
Sequence of Potassium voltage-gated channel subfamily A member 4 (Rattus norvegicus) (P15385 whole entry): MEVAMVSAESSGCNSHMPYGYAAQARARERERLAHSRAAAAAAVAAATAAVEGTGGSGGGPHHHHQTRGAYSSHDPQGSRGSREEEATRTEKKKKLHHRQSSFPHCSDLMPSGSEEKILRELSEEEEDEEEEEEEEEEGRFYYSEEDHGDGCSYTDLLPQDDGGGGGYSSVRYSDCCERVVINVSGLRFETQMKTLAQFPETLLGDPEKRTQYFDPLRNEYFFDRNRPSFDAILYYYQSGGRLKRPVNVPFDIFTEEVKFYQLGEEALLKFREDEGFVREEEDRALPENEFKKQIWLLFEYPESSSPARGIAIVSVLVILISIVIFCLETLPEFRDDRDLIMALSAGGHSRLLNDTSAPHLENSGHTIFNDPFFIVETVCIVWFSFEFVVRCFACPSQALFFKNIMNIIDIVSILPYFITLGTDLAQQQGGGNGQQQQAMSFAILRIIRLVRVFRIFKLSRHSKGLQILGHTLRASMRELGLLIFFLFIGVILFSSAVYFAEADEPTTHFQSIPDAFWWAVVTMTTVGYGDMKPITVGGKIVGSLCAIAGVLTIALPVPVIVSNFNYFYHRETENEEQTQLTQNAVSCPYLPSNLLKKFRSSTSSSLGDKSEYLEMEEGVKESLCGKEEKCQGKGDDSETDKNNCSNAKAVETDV

[12] = biological target: Potassium voltage-gated channel subfamily A member 5 (Rattus norvegicus) (UniProt P19024); test: Inhibition of rat Kv1.5 expressed in Xenopus laevis oocytes at 1 uM at -90 mV holding potential by two-electrode voltage clamp assay relative to control; type: cell-based
Sequence of Potassium voltage-gated channel subfamily A member 5 (Rattus norvegicus) (P19024 whole entry): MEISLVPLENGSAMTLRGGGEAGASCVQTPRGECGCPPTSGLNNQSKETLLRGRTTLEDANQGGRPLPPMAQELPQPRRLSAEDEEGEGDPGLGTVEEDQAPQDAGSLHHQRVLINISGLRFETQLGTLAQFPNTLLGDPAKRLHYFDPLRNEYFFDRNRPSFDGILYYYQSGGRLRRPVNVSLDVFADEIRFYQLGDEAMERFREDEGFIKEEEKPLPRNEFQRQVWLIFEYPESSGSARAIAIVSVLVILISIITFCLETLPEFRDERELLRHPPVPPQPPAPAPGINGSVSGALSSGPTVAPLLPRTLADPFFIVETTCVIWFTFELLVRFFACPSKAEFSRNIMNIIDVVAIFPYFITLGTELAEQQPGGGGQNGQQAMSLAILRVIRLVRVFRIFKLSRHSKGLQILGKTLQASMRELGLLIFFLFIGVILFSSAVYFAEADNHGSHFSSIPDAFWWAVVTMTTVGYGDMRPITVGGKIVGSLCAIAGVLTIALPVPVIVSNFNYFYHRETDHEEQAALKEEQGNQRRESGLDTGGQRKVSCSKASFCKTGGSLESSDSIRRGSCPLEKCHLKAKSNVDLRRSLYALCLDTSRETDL

[13] = biological target: Potassium voltage-gated channel subfamily A member 6 (Rattus norvegicus) (UniProt P17659); test: Inhibition of rat Kv1.6 expressed in Xenopus laevis oocytes at 1 uM at -90 mV holding potential by two-electrode voltage clamp assay relative to control; type: cell-based
Sequence of Potassium voltage-gated channel subfamily A member 6 (Rattus norvegicus) (P17659 whole entry): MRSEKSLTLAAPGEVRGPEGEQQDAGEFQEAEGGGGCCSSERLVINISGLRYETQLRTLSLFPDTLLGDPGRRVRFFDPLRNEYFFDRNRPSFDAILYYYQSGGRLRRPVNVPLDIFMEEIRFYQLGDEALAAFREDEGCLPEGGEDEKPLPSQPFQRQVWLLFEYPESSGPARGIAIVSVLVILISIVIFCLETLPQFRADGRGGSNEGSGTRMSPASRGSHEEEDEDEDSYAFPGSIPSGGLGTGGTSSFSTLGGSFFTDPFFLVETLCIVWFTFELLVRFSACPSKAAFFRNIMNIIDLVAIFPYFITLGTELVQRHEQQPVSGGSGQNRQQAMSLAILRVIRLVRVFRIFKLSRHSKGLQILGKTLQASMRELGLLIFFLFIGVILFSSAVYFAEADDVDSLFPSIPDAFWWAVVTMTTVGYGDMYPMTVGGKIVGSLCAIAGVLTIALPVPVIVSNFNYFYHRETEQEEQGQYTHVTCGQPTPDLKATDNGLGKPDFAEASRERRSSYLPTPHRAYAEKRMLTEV

[14] = biological target: T1, Potassium voltage-gated channel subfamily A member 3; test: Inhibition of human Kv1.3 expressed in Xenopus laevis oocytes at -90 mV holding potential by two-electrode voltage clamp assay
[15] = biological target: T1, Potassium voltage-gated channel subfamily A member 3; test: Inhibition of human Kv1.3 expressed in Xenopus laevis oocytes at 1 uM at -90 mV holding potential by two-electrode voltage clamp assay relative to control
[16] = test system: Potassium voltage-gated channel subfamily H member 1 (Homo sapiens); test: Inhibition of human Kv10.1 expressed in Xenopus laevis oocytes at 1 uM at -90 mV holding potential by two-electrode voltage clamp assay relative to control

| SMILES | IC50 [1] | IC50 [2] | IC50 [3] | IC50 [4] | IC50 [5] | IC50 [6] | IC50 [7] | IC50 [8] | inhibition [9] | inhibition [10] | inhibition [11] | inhibition [12] | inhibition [13] | IC50 [14] | inhibition [15] | inhibition [16] |
| --- | --- | --- | --- | --- | --- | --- | --- | --- | --- | --- | --- | --- | --- | --- | --- | --- |
| O=c1ccc2c(OCCCCOc3ccccc3)c3ccoc3cc2o1 | 0.25 µM | 0.45 µM | 0.17 µM | 0.088 µM | 0.13 µM |  |  |  |  |  |  |  |  |  |  |  |
| Cc1[nH]c(C(=O)NC/C=C/c2c[nH]c(N)n2)cc1Br | > 30 µM | > 30 µM | 12 µM | > 30 µM | 11 µM | 25 µM | 0.38 µM | 9.8 µM | inactive | inactive | 46% | inactive | 63% | > 10 µM | inactive | inactive |
| CC(C)(C)OC(=O)N1CCC(C(=O)NC/C=C/c2c[nH]c(N)n2)CC1 |  |  |  |  |  | > 30 µM |  |  | inactive | inactive | inactive | inactive | inactive |  | inactive | inactive |
| Nc1nc(CCCNC(=O)c2cc(Br)c(Br)[nH]2)c[nH]1 |  |  |  |  |  | > 30 µM |  |  | inactive | inactive | inactive | inactive | inactive |  | inactive | inactive |
| COc1ccc2[nH]c(C(=O)NC/C=C/c3c[nH]c(N)n3)cc2c1 |  |  |  |  |  | > 30 µM |  |  | inactive | inactive | inactive | inactive | inactive |  | inactive | inactive |
| Nc1nc(/C=C/CNC(=O)c2cc3cc(F)ccc3[nH]2)c[nH]1 | > 30 µM | > 30 µM | 8.8 µM | > 30 µM | 7.9 µM | 14 µM |  |  | inactive | inactive | inactive | inactive | inactive |  | 28% | inactive |
| Cc1[nH]c(C(=O)NC/C=C/c2c[nH]c(N)n2)c(Br)c1Br | > 30 µM | > 30 µM | 12 µM | > 30 µM | 29 µM | 17 µM | 0.23 µM | > 10 µM | inactive | inactive | 33% | inactive | 41% | > 10 µM | inactive | inactive |
| Nc1nc(CCCNC(=O)c2cc3ccccc3[nH]2)c[nH]1 |  |  |  |  |  |  |  |  | inactive | inactive | inactive | inactive | inactive |  | inactive | inactive |
| Nc1nc(/C=C/CNC(=O)c2cc3cc(Cl)ccc3[nH]2)c[nH]1 | > 30 µM | > 30 µM | 17 µM | > 30 µM | 24 µM | 9 µM |  |  | inactive | inactive | inactive | inactive | inactive |  | inactive | inactive |
